Compounds with a hit are over-represented: about 4.5% of the library has one in this group of screens.
APP 5'UTR act = activates APP 5'UTR luciferase reporter; activation, % at 2 µM; AID 1276; SH-SY5Y APP 5'UTR luciferase reporter, luminescence; zero percent = DMSO vehicle wells; 190,000 tested, 1% active;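 active = activation above a set limit, based on mean plus 3 SD of controls, cut at about 140% in these data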
Mdm2 ligase inh = Mdm2 E3 ligase (human) inhibition. signal enhancement, % at 5 µM. cell-based MDM2 ubiquitination luciferase reporter, 2 h; 0 = plate control, 100 = twice control, blank-subtracted. AID 1230. Q00987. 210,000 tested, 0.11% active;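 active = signal enhancement of 30% or more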;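 note: luminescence tracks abundance of the self-degrading MDM2-luciferase fusion protein; higher signal means inhibition of MDM2 E3 ligase activity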
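Test system: mammalian cells stably expressing self-ubiquitinating, self-degrading MDM2 E3–luciferase fusion; Amount: 2000 cells in each well; Medium: DMEM; Schedule: 4 h settle plus 2 h compound, 37 °C; Technique: SteadyLite luciferase luminescence after 15 min room-temperature reagent incubation; Benchmarks: plate control and blank wells.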
STAT1 act = activators of IFN-gamma induced STAT1 signaling; 200,000 tested, 2.6% active; activation (% of control), % at 5.5 µM; NIH 3T3 STAT1-luciferase reporter, luminescence; 100% = IFN-gamma alone, no compound;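 active = activation above the screen-wide mean activation plus 3 SD, cut at about 130% in these data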;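 note: raw ratio to IFN-gamma control signal so 100% means no change and 0% no light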
PERK inh = human PERK inhibition, primary cell-based screen | AID 1416 | Q9NZJ5 | 220,000 tested, 0.17% active | inhibition, % at 5.6 µM | CHO PERK-DD fusion, SEAP luminescence translation reporter;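 active = inhibition above the mean inhibition of all tested compounds plus 3 SD, set separately per screening campaign, cut at about 2.9% in these data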;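 note: PERK kinase domain activated by AP20187 dimerizer at 100 nM; 0% = DMSO with dimerizer and 100% = rapamycin at 8.4 µM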
Target sequence (Q9NZJ5 whole entry, looked up, the tested form may be a part): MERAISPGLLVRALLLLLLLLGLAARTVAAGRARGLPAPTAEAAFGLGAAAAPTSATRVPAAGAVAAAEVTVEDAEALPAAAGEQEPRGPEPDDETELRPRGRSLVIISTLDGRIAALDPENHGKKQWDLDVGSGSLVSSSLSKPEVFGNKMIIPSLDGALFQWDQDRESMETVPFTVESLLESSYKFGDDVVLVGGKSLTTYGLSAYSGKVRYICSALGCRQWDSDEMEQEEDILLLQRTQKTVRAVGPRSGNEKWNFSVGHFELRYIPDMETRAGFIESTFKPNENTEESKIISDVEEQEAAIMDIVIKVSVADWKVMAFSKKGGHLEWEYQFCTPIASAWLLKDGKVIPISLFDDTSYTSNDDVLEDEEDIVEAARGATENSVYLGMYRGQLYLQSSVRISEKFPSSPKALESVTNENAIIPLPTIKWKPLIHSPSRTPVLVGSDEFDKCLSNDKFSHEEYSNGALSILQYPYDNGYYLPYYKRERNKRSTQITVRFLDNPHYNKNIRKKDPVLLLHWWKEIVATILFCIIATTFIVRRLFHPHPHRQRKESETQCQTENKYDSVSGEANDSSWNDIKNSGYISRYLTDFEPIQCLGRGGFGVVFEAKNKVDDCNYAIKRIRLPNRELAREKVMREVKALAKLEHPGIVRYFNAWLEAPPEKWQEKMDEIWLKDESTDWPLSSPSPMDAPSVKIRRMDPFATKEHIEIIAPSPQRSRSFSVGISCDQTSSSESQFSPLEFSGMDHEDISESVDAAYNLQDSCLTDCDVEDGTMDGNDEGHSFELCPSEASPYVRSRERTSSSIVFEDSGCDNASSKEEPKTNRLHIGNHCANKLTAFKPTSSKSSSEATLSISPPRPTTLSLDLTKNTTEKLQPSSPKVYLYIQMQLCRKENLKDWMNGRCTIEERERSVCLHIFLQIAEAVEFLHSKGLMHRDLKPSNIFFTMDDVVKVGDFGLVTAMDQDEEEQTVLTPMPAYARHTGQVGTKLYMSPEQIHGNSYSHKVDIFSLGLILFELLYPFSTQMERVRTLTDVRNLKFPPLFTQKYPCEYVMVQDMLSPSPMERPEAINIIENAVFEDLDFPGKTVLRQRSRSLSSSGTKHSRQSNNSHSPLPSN
NF-kB expr up = compounds increasing NF-kB expression in human neuronal cells | NF-kB reporter expression; stronger effect = higher value | fold change at 12.5 µM | 190,000 tested, 1.6% active; in the data active = fold change above about 3.3
AHR activator = human AHR activation; P35869; AHR-responsive luciferase reporter cells, luminescence; activation, % at 5 µM; 320,000 tested, 2.5% active; AID 2796; in the data active = activation above about 47%;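 note: 0% = vehicle wells and 100% = reference agonist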
The depositor's hits bear a star; / = no result shown.

SMILES	APP 5'UTR act	Mdm2 ligase inh	STAT1 act	PERK inh	NF-kB expr up	AHR activator
O=C(/C=C/c1ccccc1)N1CCC(c2ccccc2)C1 (stereo unspecified)	140.7*	0.1	137.2*	0.2	4.44*	3.3
C#CCSc1nc(-c2ccccc2)cc(C(F)(F)F)c1C#N	2.9	-12.2	97.5	0.2	1.1	64.0*
CCN(CC)S(=O)(=O)c1ccc(O)c(C(=O)OCC(=O)NC23CC4CC(CC(C4)C2)C3)c1	/	/	/	/	/	0.2
Oc1ccc(/C=C/c2cc(O)cc(O)c2)cc1	150.8*	/	96.2	1.0	22.6*	9.0
O=C(Nc1ccccc1N1CCCC1)c1ccc(Cl)cc1Cl	9.9	13.2	98.5	-0.6	0.99	38.9
O=S(=O)(Nc1cccc(-c2nc3cccnc3s2)c1)c1cccs1	/	-11.0	/	1.0	/	5.1
CCOC(=O)c1[nH]cnc1C(=O)NC1CCN(C(=O)OC(C)(C)C)CC1	/	/	/	/	/	-2.0
Cc1[nH]c2ccccc2c1C(=O)CSC(=S)N(C)C	27.1	0.1	129.7*	0.3	1.57	37.3
COc1cc(C=O)ccc1OCc1cccc(Br)c1	57.6	4.0	129.5*	0.3	1.07	6.6
Cc1sc2nc(-c3ccccc3)[nH]c(=O)c2c1-c1ccccc1	29.8	4.2	101.7	1.1	1.21	48.0*
O=S(=O)(c1cccc(-c2n[nH]c(=S)n2-c2ccc(OC(F)(F)F)cc2)c1)N1CCOCC1	/	/	/	/	/	1.6
CCOC(=O)CN1N=C(c2ccc(Cl)cc2)CCC1=O	/	/	/	/	/	3.5
Cc1ccc(NC(=O)c2cnccn2)c(C)c1	/	/	/	/	/	0.7
CN1CCN(c2ncnc3sc(-c4ccccc4)cc23)CC1	-16.0	-19.5	106.7	-0.1	0.76	54.6*
Clc1ccc(OCc2nnc(-c3ccccc3Br)o2)c(Cl)c1	50.9	-10.2	126.4	0.8	4.05*	-1.7
CCOc1ncccc1C(=O)Nc1ccccc1C(=O)NCc1ccc2c(c1)OCO2	/	-1.7	/	/	1.03	3.7
CC(=O)Nc1ccc(-c2cc3ccccc3o2)cc1	222.4*	-21.7	140.8*	-0.7	6.5*	-6.6
Cc1cccc(-c2noc(-c3ccc(Cl)cc3[N+](=O)[O-])n2)c1	177.6*	-22.5	108.7	0.6	5.34*	39.2
Cc1nn(CCOc2ccccc2)c(=O)n1-c1c(F)cccc1F	61.9	12.3	140.1*	0.9	2.35	10.9
CCC(=O)Nc1ccc(NC(=O)c2oc3ccccc3c2C)cc1	/	/	/	/	/	6.0
CCN(CC)c1ccc(/C=N/N2CCOCC2)c(O)c1	54.8	9.0	142.0*	1.3	2.8	1.1
C/C(=N\Nc1nc2ccccc2[nH]1)c1ccc(Cl)s1	9.6	-4.1	105.1	-0.4	0.87	72.9*
O=C(Nc1nnc(SCC(=O)N2CCCC2)s1)C1CC(=O)N(c2ccccc2)C1 (stereo unspecified)	/	/	/	/	/	0.6
CC1(C)CC(CCC(=O)Nc2ccc(S(N)(=O)=O)cc2)C(=O)O1 (stereo unspecified)	-21.6	-3.5	87.7	0.5	1.23	-0.8
C=CCc1cccc(C=Nc2cccn3cc(-c4ccccc4)nc23)c1O	52.9	-7.8	131.5*	0.1	1.35	6.9
SMILES	APP 5'UTR act	Mdm2 ligase inh	STAT1 act	PERK inh	NF-kB expr up	AHR activator
CCCCc1c(C)nn(-c2nnc3c4ccccc4n(CC)c3n2)c1C	-5.2	2.9	101.5	-1.1	1.12	52.5*
Cc1cc(C(=O)CSc2nc3ccccc3[nH]2)c(C)n1C	148.9*	-40.9	141.8*	0.4	4*	3.3
Brc1ccc(-c2csc(/N=C/N3CCCC3)n2)cc1	28.9	-18.9	131.5*	1.0	1.35	0.9
Cc1nn(CC(=O)N(CC(C)C)C2CCS(=O)(=O)C2)c(C)c1[N+](=O)[O-] (stereo unspecified)	/	/	/	/	/	-0.1
O=C(CSc1nnc2ccccn12)Nc1cccc(-c2nc3ccccc3s2)c1	136.7*	-8.0	136.0*	1.3	1.31	6.0
Cc1ccc(C(=O)/C=C/Nc2ccccc2C(N)=O)o1	29.6	-11.4	120.5	0.3	1.36	7.8
C=CCn1c(=N)n(CC(O)COc2ccccc2OC)c2ccccc21 (stereo unspecified)	8.9	-22.0	88.2	-1.0	0.76	62.4*
COCCCNC(=O)C1CCC(CNS(=O)(=O)c2ccc3c(c2)CC(C)N3C(=O)C2CC2)CC1 (stereo unspecified)	/	/	/	/	/	1.4
COc1ccc(-c2csc(-c3cccnc3)n2)cc1C	72.8	10.8	149.5*	0.1	2.75	8.4
CCC(C)(C)NC(=O)C(c1ccc(OC)cc1)N(C(=O)CCC(=O)Nc1cc(C)on1)c1ccc(F)cc1 (stereo unspecified)	/	/	/	/	/	-0.8
O=C(c1ccccc1-c1nc(-c2ccc(Cl)cc2)no1)N1CCCC1	83.5	-12.0	125.8	-1.6	1.56	53.3*
CC1CCCN(S(=O)(=O)c2ccc(CN3C(=O)c4cccnc4C3=O)cc2)C1 (stereo unspecified)	/	/	/	/	/	4.0
COC(=O)c1ccc(NC(=O)C(=O)c2cn(CC(=O)N3CCOCC3)c3ccccc23)cc1	/	/	/	/	/	-2.0
Cc1ccc(NC(=O)CSc2nnc(-c3cccs3)o2)cc1S(=O)(=O)N(C)C	51.9	/	113.7	1.5	/	55.7*
Clc1ccc(/C=C/c2nc3ccccc3[nH]2)c(Cl)c1	221.0*	-95.1	39.0	-0.3	2.03	-6.3
O=C(Nc1ccccc1)c1ccc(CSc2ncccn2)cc1	151.7*	-51.0	139.4*	-0.5	2.47	6.4
O=C(Nc1ccc(Br)cc1)c1cccn1-c1ncc(C(F)(F)F)cc1Cl	-5.7	-9.9	101.7	-0.2	0.98	62.3*
CSc1nc2ccc(NC(=O)c3cc4ccccc4o3)cc2s1	139.9*	-20.8	139.2*	0.1	4.87*	3.1
Cc1cc(C)cc(NC(=O)c2ccc3nc[nH]c3c2)c1	1.4	2.4	102.6	1.3	1.26	45.4
CCCC(=O)NC(=S)Nc1ccc(NC(=O)C(C)C)c(OC)c1	-2.1	-3.0	87.7	1.0	1.03	18.5
Cc1occc1-c1nnc(-c2cc([N+](=O)[O-])cc([N+](=O)[O-])c2)o1	-4.8	-0.4	100.3	0.1	0.98	-0.8
N#Cc1c(NC(=O)/C=C/c2ccco2)sc2c1CCCC2	-92.6	-2.6	174.2*	0.2	0.89	0.8
COc1ccc2c(n1)Sc1nc3ccccc3nc1N2	/	-18.8	/	-1.7	/	64.5*
COc1ccc(NC(=O)C(=O)NCCCO)cc1Cl	22.2	-14.2	106.7	0.9	1.44	61.6*
Cc1cc([N+](=O)[O-])ccc1NCc1ccccc1	6.5	-13.7	108.2	0.3	1.2	0.9
CC(C)CN1C(=O)NC(NS(=O)(=O)c2ccc(N)cc2)(C(F)(F)F)C1=O (stereo unspecified)	7.0	1.6	103.5	0.8	1.05	-2.5
CCc1ccc(C(=O)OCC(=O)c2c(N)n(CC(C)C)c(=O)n(C)c2=O)cc1	-1.4	-19.7	85.2	0.0	0.69	0.8
COc1cccc(NC(=O)Nc2cc(C)ccc2F)c1	42.1	-2.8	118.3	-0.4	1.5	18.0
CC(=O)Nc1c(-c2ccccc2)nc2cc(C)ccn12	/	/	/	/	/	4.7

Screens as filed in PubChem BioAssay.
